Converted amounts (≈) assume the structure as drawn. The source made the active and inactive calls. The calls are words filed in the database; no cut-off is given here.
Key:
Candida albicans = assay: Antimicrobial activity against Candida albicans ATCC 44373 by broth microdilution method; format: functional
Procedure, shortened: (§1)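 Yeasts grown on potato dextrose agar. Inoculum was standardized by McFarland turbidity as for bacteria, into RPMI 1640 broth (M27-A2). DMSO-dissolved compound was tested in twofold dilutions from 320 to 1.25 at 35 °C for 24 h, in duplicate. MIC was the lowest concentration completely inhibiting visible growth. Fungicidal concentration was read by subculturing 20 µL from clear wells on Sabouraud dextrose agar at 35 °C.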

Candida dubliniensis = assay: Antimicrobial activity against Candida dubliniensis CBS 7987 by broth microdilution method; format: functional; procedure, shortened: as §1
Nakaseomyces glabratus = assay: Antimicrobial activity against Candida glabrata […] by broth microdilution method; format: functional; procedure, shortened: as §1
[1] = system: Cryptococcus deneoformans; assay: Antimicrobial activity against Cryptococcus neoformans var.neoformans serotype D ATCC 28952 by broth microdilution method; format: functional
Procedure, shortened: (§2)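 Organism grown on potato dextrose agar, with turbidity-standardized inoculum in RPMI 1640 broth (M27-A2). DMSO-dissolved compound was tested in twofold dilutions from 320 to 1.25 at 35 °C, incubated up to 72 h, in duplicate. MIC was the lowest concentration with no visible growth. Cidal concentration was read by subculturing 20 µL from clear wells on Sabouraud dextrose agar, incubated for the same period.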

Saccharomyces cerevisiae = assay: Antimicrobial activity against Saccharomyces cerevisiae ATCC 2601 by broth microdilution method; format: functional; procedure, shortened: as §2
Staphylococcus aureus = assay: Antimicrobial activity against Staphylococcus aureus ATCC 25923 by broth microdilution method; format: functional; settings: for MBC: read-out: MFC
Procedure, shortened: (§3)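 Bacteria grown overnight on Mueller–Hinton agar. Colonies were suspended in saline to McFarland turbidity (about 10^8 cfu/mL), diluted 1:100 in saline, then 1:20 in Mueller–Hinton broth, giving 5 · 10^4 cfu/mL per well. DMSO-dissolved compound was tested in twofold dilutions from 320 to 1.25 at 35 °C for 24 h. MIC was the lowest concentration with no visible turbidity (M7-A4). Bactericidal concentration was read by subculturing clear wells on Mueller–Hinton agar.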

Klebsiella pneumoniae = assay: Antimicrobial activity against Klebsiella pneumoniae ATCC 1003 by broth microdilution method; format: functional; procedure, shortened: as §3
Escherichia coli = assay: Antimicrobial activity against Escherichia coli ATCC 25922 by broth microdilution method; format: functional; procedure, shortened: as §3
[2] = (§4) Antimicrobial activity against Salmonella setubal ATCC 19196 by broth microdilution method; format: functional, Salmonella enterica subsp. enterica serovar Setubal; settings: Salmonella enterica; procedure, shortened: as §3
[3] = system: Salmonella enterica subsp. enterica serovar Setubal; assay: as §4; format: functional; procedure, shortened: as §3
Prototheca zopfii = assay: Antimicrobial activity against Prototheca zopfii by broth microdilution method; format: functional; procedure, shortened: as §2
Pseudomonas aeruginosa = assay: Antimicrobial activity against Pseudomonas aeruginosa ATCC 27853 by broth microdilution method; format: functional; procedure, shortened: as §3
Rhizopus arrhizus = assay: Antimicrobial activity against Rhizopus oryzae isolate by broth microdilution method; format: functional
Sporothrix schenckii = assay: Antimicrobial activity against Sporothrix schenckii ATCC 1146 by broth microdilution method; format: functional
Fusarium solani = assay: Antimicrobial activity against Fusarium solani isolate by broth microdilution method; format: functional
Aspergillus fumigatus = assay: Antimicrobial activity against Aspergillus fumigatus isolate by broth microdilution method; format: functional
Aspergillus flavus = assay: Antimicrobial activity against Aspergillus flavus isolate by broth microdilution method; format: functional
Aspergillus niger = assay: Antimicrobial activity against Aspergillus niger isolate by broth microdilution method; format: functional
Aspergillus terreus = assay: Antimicrobial activity against Aspergillus terreus isolate by broth microdilution method; format: functional
Scedosporium boydii = assay: Antimicrobial activity against Pseudallescheria boydii isolate by broth microdilution method; format: functional

MIC (Candida albicans) [µg/mL]	MIC (Candida dubliniensis) [µg/mL]	MIC [1] [µg/mL]	MIC (Staphylococcus aureus) [µg/mL]	MIC (Klebsiella pneumoniae) [µg/mL]	MIC (Escherichia coli) [µg/mL]	MIC [2] [µg/mL]	MIC (Prototheca zopfii) [µg/mL]	MIC (Pseudomonas aeruginosa) [µg/mL]	MIC (Rhizopus arrhizus) [µg/mL]	MIC (Sporothrix schenckii) [µg/mL]	MIC (Fusarium solani) [µg/mL]	MIC (Aspergillus niger) [µg/mL]	MIC (Aspergillus terreus) [µg/mL]	MIC (Aspergillus fumigatus) [µg/mL]	Structure (SMILES)	MFC (Candida albicans) [µg/mL]	MFC (Candida dubliniensis) [µg/mL]	MFC [1] [µg/mL]	MFC (Prototheca zopfii) [µg/mL]	Activity (Aspergillus flavus)	further results
320 (≈ 1100 µM)	160 (≈ 548 µM)	320 (≈ 1100 µM)	320 (≈ 1100 µM)	320 (≈ 1100 µM)	320 (≈ 1100 µM)	320 (≈ 1100 µM)	80 (≈ 274 µM)	320 (≈ 1100 µM)	320 (≈ 1100 µM)	320 (≈ 1100 µM)	80 (≈ 274 µM)	320 (≈ 1100 µM)	320 (≈ 1100 µM)		O=C(NNc1c(F)c(F)c(F)c(F)c1F)c1ccoc1	320 (≈ 1100 µM)	320 (≈ 1100 µM)	320 (≈ 1100 µM)	320 (≈ 1100 µM)	inactive	Activity (Nakaseomyces glabratus): inactive; MIC (Nakaseomyces glabratus): 320 µg/mL (≈ 1100 µM); Activity (Saccharomyces cerevisiae): inactive; Activity (Staphylococcus aureus): inactive; Activity (Klebsiella pneumoniae): inactive; Activity (Escherichia coli): inactive; Activity [3]: inactive; Activity (Pseudomonas aeruginosa): inactive; MFC (Rhizopus arrhizus): 320 µg/mL (≈ 1100 µM); MFC (Sporothrix schenckii): 320 µg/mL (≈ 1100 µM); MFC (Fusarium solani): 80 µg/mL (≈ 274 µM); Activity (Aspergillus fumigatus): inactive; MFC (Aspergillus niger): 320 µg/mL (≈ 1100 µM); MFC (Aspergillus terreus): 320 µg/mL (≈ 1100 µM); Activity (Scedosporium boydii): inactive
	320 (≈ 1580 µM)	320 (≈ 1580 µM)	80 (≈ 396 µM)	320 (≈ 1580 µM)	320 (≈ 1580 µM)	320 (≈ 1580 µM)	160 (≈ 791 µM)	320 (≈ 1580 µM)	320 (≈ 1580 µM)	320 (≈ 1580 µM)	320 (≈ 1580 µM)	320 (≈ 1580 µM)	320 (≈ 1580 µM)	320 (≈ 1580 µM)	O=C(NCc1ccncc1)c1ccoc1		320 (≈ 1580 µM)	320 (≈ 1580 µM)	160 (≈ 791 µM)	inactive	Activity (Candida albicans): inactive; Activity (Nakaseomyces glabratus): inactive; Activity (Saccharomyces cerevisiae): inactive; MBC (Staphylococcus aureus): 320 µg/mL (≈ 1580 µM); Activity (Klebsiella pneumoniae): inactive; Activity (Escherichia coli): inactive; Activity [3]: inactive; Activity (Pseudomonas aeruginosa): inactive; MFC (Rhizopus arrhizus): 320 µg/mL (≈ 1580 µM); MFC (Sporothrix schenckii): 320 µg/mL (≈ 1580 µM); Activity (Fusarium solani): inactive; Activity (Aspergillus fumigatus): inactive; MFC (Aspergillus niger): 320 µg/mL (≈ 1580 µM); MFC (Aspergillus terreus): 320 µg/mL (≈ 1580 µM); MFC (Scedosporium boydii): 320 µg/mL (≈ 1580 µM); MIC (Scedosporium boydii): 320 µg/mL (≈ 1580 µM)
80 (≈ 449 µM)	40 (≈ 225 µM)	20 (≈ 112 µM)	160 (≈ 898 µM)	320 (≈ 1800 µM)	320 (≈ 1800 µM)	320 (≈ 1800 µM)	160 (≈ 898 µM)	160 (≈ 898 µM)	320 (≈ 1800 µM)	160 (≈ 898 µM)	320 (≈ 1800 µM)	320 (≈ 1800 µM)		320 (≈ 1800 µM)	O=C(Nc1nc[nH]n1)c1ccoc1	80 (≈ 449 µM)	80 (≈ 449 µM)	80 (≈ 449 µM)	160 (≈ 898 µM)	inactive	MFC (Nakaseomyces glabratus): 80 µg/mL (≈ 449 µM); MIC (Nakaseomyces glabratus): 80 µg/mL (≈ 449 µM); MFC (Saccharomyces cerevisiae): 320 µg/mL (≈ 1800 µM); MIC (Saccharomyces cerevisiae): 160 µg/mL (≈ 898 µM); MBC (Staphylococcus aureus): 160 µg/mL (≈ 898 µM); MBC (Klebsiella pneumoniae; read-out: MFC): 320 µg/mL (≈ 1800 µM); Activity (Escherichia coli): inactive; Activity [3]: inactive; MBC (Pseudomonas aeruginosa): 320 µg/mL (≈ 1800 µM); Activity (Rhizopus arrhizus): inactive; MFC (Sporothrix schenckii): 320 µg/mL (≈ 1800 µM); Activity (Fusarium solani): inactive; Activity (Aspergillus fumigatus): inactive; Activity (Aspergillus terreus): inactive; MFC (Scedosporium boydii): 320 µg/mL (≈ 1800 µM); MIC (Scedosporium boydii): 320 µg/mL (≈ 1800 µM)

Second part, the molecule before the results:

Structure (SMILES)	MIC (Candida albicans) [µg/mL]	MIC (Candida dubliniensis) [µg/mL]	MIC [1] [µg/mL]	MIC (Staphylococcus aureus) [µg/mL]	MIC (Klebsiella pneumoniae) [µg/mL]	MIC (Escherichia coli) [µg/mL]	MIC [2] [µg/mL]	MIC (Prototheca zopfii) [µg/mL]	MIC (Pseudomonas aeruginosa) [µg/mL]	MIC (Rhizopus arrhizus) [µg/mL]	MIC (Sporothrix schenckii) [µg/mL]	MIC (Fusarium solani) [µg/mL]	MIC (Aspergillus niger) [µg/mL]	MIC (Aspergillus terreus) [µg/mL]	MIC (Aspergillus fumigatus) [µg/mL]	MFC (Candida albicans) [µg/mL]	MFC (Candida dubliniensis) [µg/mL]	MFC [1] [µg/mL]	MFC (Prototheca zopfii) [µg/mL]	Activity (Aspergillus flavus)	further results
O=C(Nn1cnnc1)c1ccoc1	40 (≈ 225 µM)	40 (≈ 225 µM)	10 (≈ 56.1 µM)	320 (≈ 1800 µM)	320 (≈ 1800 µM)	160 (≈ 898 µM)	160 (≈ 898 µM)	80 (≈ 449 µM)	40 (≈ 225 µM)	320 (≈ 1800 µM)	320 (≈ 1800 µM)	320 (≈ 1800 µM)	320 (≈ 1800 µM)	320 (≈ 1800 µM)	320 (≈ 1800 µM)	40 (≈ 225 µM)	40 (≈ 225 µM)	40 (≈ 225 µM)	320 (≈ 1800 µM)	inactive	MFC (Nakaseomyces glabratus): 80 µg/mL (≈ 449 µM); MIC (Nakaseomyces glabratus): 40 µg/mL (≈ 225 µM); MFC (Saccharomyces cerevisiae): 160 µg/mL (≈ 898 µM); MIC (Saccharomyces cerevisiae): 80 µg/mL (≈ 449 µM); MBC (Staphylococcus aureus): 320 µg/mL (≈ 1800 µM); Activity (Klebsiella pneumoniae): inactive; MBC (Escherichia coli): 320 µg/mL (≈ 1800 µM); MBC [2]: 320 µg/mL (≈ 1800 µM); MBC (Pseudomonas aeruginosa): 160 µg/mL (≈ 898 µM); Activity (Rhizopus arrhizus): inactive; Activity (Sporothrix schenckii): inactive; Activity (Fusarium solani): inactive; MFC (Aspergillus fumigatus): 320 µg/mL (≈ 1800 µM); MFC (Aspergillus terreus): 320 µg/mL (≈ 1800 µM); Activity (Scedosporium boydii): inactive
C[C@@H]1[C@H](O)[C@@H](C)/C=C/C=C/C=C/C=C/C=C/C=C/C=C/[C@H](O[C@@H]2O[C@H](C)[C@@H](O)[C@H](N)[C@@H]2O)C[C@@H]2O[C@](O)(C[C@@H](O)C[C@@H](O)[C@H](O)CC[C@@H](O)C[C@@H](O)CC(=O)O[C@H]1C)C[C@H](O)[C@H]2C(=O)O [AMPHOTERICIN B]								0.5 (≈ 0.541 µM)		1 (≈ 1.08 µM)	0.5 (≈ 0.541 µM)	1 (≈ 1.08 µM)	1 (≈ 1.08 µM)	2 (≈ 2.16 µM)	1 (≈ 1.08 µM)						MIC (Aspergillus flavus): 1 µg/mL (≈ 1.08 µM); MIC (Scedosporium boydii): 4 µg/mL (≈ 4.33 µM)

— ChEMBL document CHEMBL1146380, “Synthesis, antimicrobial activity, and QSAR studies of furan-3-carboxamides” (2007)
